Measurements as given in ChEMBL document CHEMBL1221356, “Synthesis and evaluation of antimigratory and antiproliferative activities of lipid-linked [13]-macro-dilactones” (Bioorg Med Chem Lett, 2010).
≈ marks a conversion by molar mass, not a printed value. Calls of active or inactive are those of the source. The rule behind the calls is not given here.

Experiments:
[1] = Therapeutic index, ratio of MLC for humanBT20 cells to MIC for BT20 cells; assay type: cell-based, BT-20; settings: human, read-out: TI
BT-20 [2] = experiment: Antiproliferative activity against human BT20 cells assessed as reduction in cell number after 48 hrs by […] assay; assay type: functional; settings: for MIC: Homo sapiens, 48 h
How it was run: (§1)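 BT-20 cells, 5,000/well, grown 24 h at 37 °C, 5% CO2 before treatment with a range of concentrations or 1% DMSO for 48 h. Cell number by WST-8 tetrazolium absorbance at 450 nm after 3 h, versus an initial plate read at time of dosing. Four wells per experiment, three independent experiments. IC50 fitted from 48 h mean cell numbers. MIC is significant reduction versus control (t-test).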

BT-20 [3] = experiment: Antiproliferative activity against human BT20 cells assessed as after 48 hrs by […]; assay type: functional, cell-based; settings: BT-20, 48 h; how it was run: as §1
BT-20 [4] = experiment: Antimigratory activity against human BT20 cells assessed as mean rate of migration after 48 hrs by wound closure assay; assay type: functional
How it was run: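 Kinetic wound-closure assay in confluent BT-20 monolayers grown in MEM with 10% FBS, wounded 30 min after addition of a range of concentrations or DMSO. Wound area measured from digital images at 3–72 h post-wounding.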

MDA-MB-435 = experiment: Antimigratory activity against human MDA-MB-435 cells assessed as mean rate of migration by wound closure assay; assay type: functional, cell-based
How it was run: (§2)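 Screening scratch-wound assay on confluent monolayers in 24-well plates. Medium changed to fresh medium with 100 µM compound or 1% DMSO; wounds of 0.5–1.0 mm2 scraped with a micropipet tip 30 min later. Scored closed/open by inverted microscopy every 12 h for 72 h; antimigratory if wound remained open after DMSO controls closed. Trypan blue exclusion at end. Culture at 37 °C, 5% CO2.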

MDCK = experiment: Antimigratory activity against MDCK cells assessed as mean rate of migration by wound closure assay; assay type: functional, cell-based; settings: Canis lupus familiaris; how it was run: as §2
T47D = experiment: Antimigratory activity against human T47D cells assessed as mean rate of migration by wound closure assay; assay type: functional, cell-based; how it was run: as §2
BT-20 [5] = experiment: Activity against human BT20 cells by trypan blue exclusion assay

MIC (BT-20 [2]) [µM] | IC50 (BT-20 [3]) [µM] | MIC (BT-20 [4]) [µM] | SMILES | selectivity ratio [1] | MLC (BT-20 [2]) [µM] | Activity (MDA-MB-435) | Activity (MDCK) | Activity (T47D) | MLC (BT-20 [5]) [µM]
25 (≈ 11.8 µg/mL) | 52.9 | – | CCCCCCCCO[C@H]1O[C@H](CO)[C@@H](O)[C@H](OCc2ccccc2)[C@H]1OCc1ccccc1 | 3 | 75 (≈ 35.4 µg/mL) | – | – | – | –
10 (≈ 4.31 µg/mL) | 38.1 | 50 (≈ 21.5 µg/mL) | CCCCCCCCO[C@H]1O[C@@H]2COC(=O)CCCCCCC(=O)O[C@H]2[C@H](O)[C@H]1O | 5 | 50 (≈ 21.5 µg/mL) | Active | Active | inactive | 75 (≈ 32.3 µg/mL)
50 (≈ 22.2 µg/mL) | 107 | 50 (≈ 22.2 µg/mL) | CCCCCCCCO[C@H]1O[C@@H]2COC(=O)CC[C@H]3O[C@@H]3CCC(=O)O[C@H]2[C@H](O)[C@H]1O | > 6 | >300 | Active | Active | inactive | 125 (≈ 55.6 µg/mL)
10 (≈ 3.8 µg/mL) | 47.1 | – | CCCCCCCCO[C@H]1O[C@@H]2COC(c3ccccc3)O[C@H]2[C@H](O)[C@H]1O (stereo partly specified) | 7.5 | 75 (≈ 28.5 µg/mL) | Active | Active | inactive | –
50 (≈ 22.8 µg/mL) | 91.4 | 75 (≈ 34.2 µg/mL) | CCCCCCCCO[C@H]1O[C@@H]2COC(=O)CC/C=C/CCC(=O)O[C@H]2[C@H](OC)[C@H]1OC | 6 | 300 (≈ 137 µg/mL) | Active | Active | inactive | 125 (≈ 57.1 µg/mL)
25 (≈ 11.8 µg/mL) | 61.1 | – | CCCCCCCCO[C@@H]1O[C@H](CO)[C@@H](O)[C@H](OCc2ccccc2)[C@H]1OCc1ccccc1 | 4 | 100 (≈ 47.3 µg/mL) | – | – | – | –
50 (≈ 19 µg/mL) | 72.1 | – | CCCCCCCCO[C@@H]1O[C@@H]2COC(c3ccccc3)O[C@H]2[C@H](O)[C@H]1O (stereo partly specified) | 6 | 300 (≈ 114 µg/mL) | Active | Active | inactive | –
10 (≈ 6.09 µg/mL) | 85.1 | – | CCCCCCCCO[C@H]1O[C@@H]2COC(=O)CC/C=C/CCC(=O)O[C@H]2[C@H](OCc2ccccc2)[C@H]1OCc1ccccc1 | 30 | 300 (≈ 183 µg/mL) | Active | Active | inactive | –
